Assay [1] addresses cAMP-dependent protein kinase type I-alpha regulatory subunit (Homo sapiens) (UniProt P10644). The assay is described as follows: Binding affinity to recombinant human full length PKA-R1alpha expressed in Escherichia coli BL21 DE3-RIL cells assessed as reduction in interaction with AKAP at 20 nM by fluorescence polarization analysis. The procedure, abridged: (§1)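 Single-concentration direct FP screen: 5 μM full-length recombinant human RIα or RIβ mixed with 20 nM 5(6)-FAM-labelled peptide in 20 mM MOPS pH 7, 150 mM NaCl, 0.005% (v/v) CHAPS. Read at room temperature, Ex 482 nm/Em 520 nm, in duplicate.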

Assay [2] addresses cAMP-dependent protein kinase type I-beta regulatory subunit (Homo sapiens) (UniProt P31321). The experiment in a line: Binding affinity to recombinant human full length PKA-R1beta expressed in Escherichia coli BL21 DE3-RIL cells assessed as reduction in interaction with AKAP at 20 nM by fluorescence polarization analysis. Put shortly: as §1

Activity calls are given as the source filed them. No cut-off for these calls is given here.

Chain of cAMP-dependent protein kinase type I-alpha regulatory subunit (Homo sapiens) (P10644 whole entry): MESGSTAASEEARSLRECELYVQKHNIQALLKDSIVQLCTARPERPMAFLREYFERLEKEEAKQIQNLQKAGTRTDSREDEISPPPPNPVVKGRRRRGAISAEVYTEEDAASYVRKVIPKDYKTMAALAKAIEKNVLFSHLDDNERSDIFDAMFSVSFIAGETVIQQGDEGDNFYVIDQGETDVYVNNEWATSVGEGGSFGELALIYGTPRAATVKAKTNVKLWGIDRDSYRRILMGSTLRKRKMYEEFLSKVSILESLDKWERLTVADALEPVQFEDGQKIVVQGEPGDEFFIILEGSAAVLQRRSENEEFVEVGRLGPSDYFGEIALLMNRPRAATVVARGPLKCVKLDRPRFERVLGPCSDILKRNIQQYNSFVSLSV
Chain of cAMP-dependent protein kinase type I-beta regulatory subunit (Homo sapiens) (P31321 whole entry): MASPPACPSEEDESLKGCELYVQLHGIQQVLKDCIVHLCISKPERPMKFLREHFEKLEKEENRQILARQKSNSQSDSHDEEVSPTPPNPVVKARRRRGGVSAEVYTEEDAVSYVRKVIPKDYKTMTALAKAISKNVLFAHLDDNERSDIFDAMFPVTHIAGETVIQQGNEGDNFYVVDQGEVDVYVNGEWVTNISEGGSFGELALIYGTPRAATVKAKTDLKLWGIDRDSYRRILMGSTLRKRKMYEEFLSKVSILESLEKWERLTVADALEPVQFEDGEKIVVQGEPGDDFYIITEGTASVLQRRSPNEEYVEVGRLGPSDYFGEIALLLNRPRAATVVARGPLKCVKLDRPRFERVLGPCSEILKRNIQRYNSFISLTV

Consider `CC(C)C[C@H](NC(=O)[C@H](C)NC(=O)[C@]1(C)CCC/C=C/CCC[C@](C)(NC(=O)[C@H](CO)NC(=O)[C@@H](NC(=O)[C@H](CC(C)C)NC(=O)[C@H](Cc2ccccc2)NC(=O)[C@H](CCCCN)NC(=O)[C@H](C)NC(=O)[C@H](CC(C)C)NC(=O)[C@H](CCCCN)NC(=O)[C@H](CCCCN)NC(=O)COCCOCCOCCN)C(C)C)C(=O)N[C@@H](C)C(=O)N[C@@H](CC(C)C)C(=O)N[C@@H](CCCCN)C(=O)N1)C(=O)N[C@@H](C)C(=O)O`, for which the result in assay [1] and in assay [2] was inactive.
For `CC(C)C[C@H](NC(=O)[C@H](C)NC(=O)[C@]1(C)CCC/C=C/CCC[C@](C)(NC(=O)[C@H](CO)NC(=O)[C@@H](NC(=O)[C@H](C)NC(=O)[C@H](Cc2ccccc2)NC(=O)[C@H](CCCCN)NC(=O)[C@H](C)NC(=O)[C@H](CC(C)C)NC(=O)[C@H](CCCCN)NC(=O)[C@H](CCCCN)NC(=O)COCCOCCOCCN)C(C)C)C(=O)N[C@@H](C)C(=O)N[C@@H](CC(C)C)C(=O)N[C@@H](CCCCN)C(=O)N1)C(=O)N[C@@H](CCCCN)C(=O)O`, the outcome in assay [1] and in assay [2] was inactive.
Regarding `CC(C)C[C@H](NC(=O)[C@H](C)NC(=O)[C@]1(C)CCC/C=C/CCC[C@](C)(NC(=O)[C@H](CO)NC(=O)[C@@H](NC(=O)[C@H](CC(C)C)NC(=O)[C@H](Cc2ccccc2)NC(=O)[C@H](CCCCN)NC(=O)[C@H](C)NC(=O)[C@H](C)NC(=O)[C@H](CCCCN)NC(=O)[C@H](CCCCN)NC(=O)COCCOCCOCCN)C(C)C)C(=O)N[C@@H](C)C(=O)N[C@@H](CC(C)C)C(=O)N[C@@H](CCCCN)C(=O)N1)C(=O)N[C@@H](CCCCN)C(=O)O`, the outcome in assay [1] and in assay [2] was inactive.
As to `CC(C)C[C@H](NC(=O)[C@H](C)NC(=O)[C@H](CCCCN)NC(=O)COCCOCCOCCN)C(=O)N[C@@H](C)C(=O)N[C@@H](CCCCN)C(=O)N[C@@H](Cc1ccccc1)C(=O)N[C@@H](CC(C)C)C(=O)N[C@H](C(=O)N[C@@H](CO)C(=O)N[C@@]1(C)CCC/C=C/CCC[C@@](C)(C(=O)N[C@@H](C)C(=O)N[C@@H](CC(C)C)C(=O)N[C@@H](CCCCN)C(=O)O)NC(=O)[C@H](CCCCN)NC(=O)[C@H](CC(C)C)NC(=O)[C@H](C)NC1=O)C(C)C`, the result in assay [1] and in assay [2] was inactive.
Consider `CC(C)C[C@H](NC(=O)[C@H](C)NC(=O)[C@]1(C)CCC/C=C/CCC[C@](C)(NC(=O)[C@H](CO)NC(=O)[C@@H](NC(=O)[C@H](CC(C)C)NC(=O)[C@H](Cc2ccccc2)NC(=O)[C@H](CCCCN)NC(=O)[C@H](C)NC(=O)[C@H](CC(C)C)NC(=O)[C@H](CCCCN)NC(=O)[C@H](C)NC(=O)COCCOCCOCCN)C(C)C)C(=O)N[C@@H](C)C(=O)N[C@@H](CC(C)C)C(=O)N[C@@H](CCCCN)C(=O)N1)C(=O)N[C@@H](CCCCN)C(=O)O`, for which the outcome in assay [1] and in assay [2] was inactive.
Turning to `CC(C)C[C@H](NC(=O)[C@H](C)NC(=O)[C@]1(C)CCC/C=C/CCC[C@](C)(NC(=O)[C@H](CO)NC(=O)[C@@H](NC(=O)[C@H](CC(C)C)NC(=O)[C@H](Cc2ccccc2)NC(=O)[C@H](CCCCN)NC(=O)[C@H](C)NC(=O)[C@H](CC(C)C)NC(=O)[C@H](CCCCN)NC(=O)[C@H](CCCCN)NC(=O)COCCOCCOCCN)C(C)C)C(=O)N[C@@H](C)C(=O)N[C@@H](C)C(=O)N[C@@H](CCCCN)C(=O)N1)C(=O)N[C@@H](CCCCN)C(=O)O`, the result in assay [1] and in assay [2] was inactive.
On to `CC(C)C[C@H](NC(=O)[C@H](C)NC(=O)[C@]1(C)CCC/C=C/CCC[C@](C)(NC(=O)[C@H](CO)NC(=O)[C@@H](NC(=O)[C@H](CC(C)C)NC(=O)[C@H](Cc2ccccc2)NC(=O)[C@H](C)NC(=O)[C@H](C)NC(=O)[C@H](CC(C)C)NC(=O)[C@H](CCCCN)NC(=O)[C@H](CCCCN)NC(=O)COCCOCCOCCN)C(C)C)C(=O)N[C@@H](C)C(=O)N[C@@H](CC(C)C)C(=O)N[C@@H](CCCCN)C(=O)N1)C(=O)N[C@@H](CCCCN)C(=O)O`, for which the result in assay [1] and in assay [2] was inactive.
`CC(C)C[C@@H]1NC(=O)[C@H](C)NC(=O)[C@@](C)(NC(=O)[C@H](CO)NC(=O)[C@@H](NC(=O)[C@H](CC(C)C)NC(=O)[C@H](Cc2ccccc2)NC(=O)[C@H](CCCCN)NC(=O)[C@H](C)NC(=O)[C@H](CC(C)C)NC(=O)[C@H](CCCCN)NC(=O)[C@H](CCCCN)NC(=O)COCCOCCOCCN)C(C)C)CCC/C=C/CCC[C@@](C)(C(=O)N[C@@H](C)C(=O)N[C@@H](C)C(=O)N[C@@H](CCCCN)C(=O)O)NC(=O)[C@H](CCCCN)NC1=O`: the outcome in assay [1] and in assay [2] was inactive.
In the case of `CC(C)C[C@@H]1NC(=O)[C@H](C)NC(=O)[C@@](C)(NC(=O)[C@H](CO)NC(=O)[C@@H](NC(=O)[C@H](CC(C)C)NC(=O)[C@H](Cc2ccccc2)NC(=O)[C@H](CCCCN)NC(=O)[C@H](C)NC(=O)[C@H](CC(C)C)NC(=O)[C@H](CCCCN)NC(=O)[C@H](CCCCN)NC(=O)COCCOCCOCCN)C(C)C)CCC/C=C/CCC[C@@](C)(C(=O)N[C@@H](C)C(=O)N[C@@H](CC(C)C)C(=O)N[C@@H](CCCCN)C(=O)O)NC(=O)[C@H](C)NC1=O`, the result in assay [1] and in assay [2] was inactive.
As for `CC(C)C[C@H](NC(=O)[C@H](C)NC(=O)[C@]1(C)CCC/C=C/CCC[C@](C)(NC(=O)[C@H](CO)NC(=O)[C@@H](NC(=O)[C@H](CC(C)C)NC(=O)[C@H](Cc2ccccc2)NC(=O)[C@H](CCCCN)NC(=O)[C@H](C)NC(=O)[C@H](CC(C)C)NC(=O)[C@H](CCCCN)NC(=O)[C@H](CCCCN)NC(=O)COCCOCCOCCN)C(C)C)C(=O)N[C@@H](C)C(=O)N[C@@H](CC(C)C)C(=O)N[C@@H](CCCCN)C(=O)N1)C(=O)N[C@@H](CCCCN)C(=O)O`, the result in assay [1] and in assay [2] was inactive.
For the molecule `CC(C)C[C@H](NC(=O)[C@H](C)NC(=O)[C@]1(C)CCC/C=C/CCC[C@](C)(NC(=O)[C@H](CO)NC(=O)[C@H](C)NC(=O)[C@H](CC(C)C)NC(=O)[C@H](Cc2ccccc2)NC(=O)[C@H](CCCCN)NC(=O)[C@H](C)NC(=O)[C@H](CC(C)C)NC(=O)[C@H](CCCCN)NC(=O)[C@H](CCCCN)NC(=O)COCCOCCOCCN)C(=O)N[C@@H](C)C(=O)N[C@@H](CC(C)C)C(=O)N[C@@H](CCCCN)C(=O)N1)C(=O)N[C@@H](CCCCN)C(=O)O`, the outcome in assay [1] and in assay [2] was inactive.
With `CC(C)C[C@H](NC(=O)[C@H](C)NC(=O)[C@]1(C)CCC/C=C/CCC[C@](C)(NC(=O)[C@H](CO)NC(=O)[C@@H](NC(=O)[C@H](CC(C)C)NC(=O)[C@H](C)NC(=O)[C@H](CCCCN)NC(=O)[C@H](C)NC(=O)[C@H](CC(C)C)NC(=O)[C@H](CCCCN)NC(=O)[C@H](CCCCN)NC(=O)COCCOCCOCCN)C(C)C)C(=O)N[C@@H](C)C(=O)N[C@@H](CC(C)C)C(=O)N[C@@H](CCCCN)C(=O)N1)C(=O)N[C@@H](CCCCN)C(=O)O`, the outcome in assay [1] and in assay [2] was inactive.
`CC(C)C[C@H](NC(=O)[C@H](C)NC(=O)[C@]1(C)CCC/C=C/CCC[C@](C)(NC(=O)[C@H](C)NC(=O)[C@@H](NC(=O)[C@H](CC(C)C)NC(=O)[C@H](Cc2ccccc2)NC(=O)[C@H](CCCCN)NC(=O)[C@H](C)NC(=O)[C@H](CC(C)C)NC(=O)[C@H](CCCCN)NC(=O)[C@H](CCCCN)NC(=O)COCCOCCOCCN)C(C)C)C(=O)N[C@@H](C)C(=O)N[C@@H](CC(C)C)C(=O)N[C@@H](CCCCN)C(=O)N1)C(=O)N[C@@H](CCCCN)C(=O)O`: the outcome in assay [1] and in assay [2] was inactive.

The values are drawn from ChEMBL document CHEMBL4184287, “Investigating PKA-RII specificity using analogs of the PKA:AKAP peptide inhibitor STAD-2” (Bioorg Med Chem, 2018).
